Data published in ChEMBL document CHEMBL5303300, “EUbOPEN Chemogenomics Library - Multiplex” (2023).
“And” between values parts separate entries of the source, which are not always exact repeats. Identical values can stand only once.

System: U2OS
Test: Multiplex assay against U2OS
Assay type: toxicity, cell-based
Settings: human, number of replicates 2
In short: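 Live cells were stained at seeding with Hoechst33342, BioTracker Green Microtubule Cytoskeleton Dye, MitoTracker Red and Annexin V Alexa Fluor 680, then imaged on a CQ1 microscope at 37°C and 5% CO2 after compound addition. CellPathfinder machine-learning gating split cells into Hoechst high-intensity objects or normal cells. Normal cells were split into healthy, pyknosed or fragmented nuclei, and pyknosed cells into mitotic or apoptotic. Tubulin, mitochondrial-mass and membrane-permeability phenotypes are per cents of healthy-nucleus cells.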

[1] = 12 h, 1 µM, compound concentration 1 uM
[2] = 12 h, 10 µM, compound concentration 10 uM
[3] = 24 h, 1 µM, compound concentration 1 uM
[4] = 24 h, 10 µM, compound concentration 10 uM
[5] = 48 h, 1 µM, compound concentration 1 uM
[6] = 48 h, 10 µM, compound concentration 10 uM

COc1ccc(CC[C@@H](OC(=O)[C@@H]2CCCCN2C(=O)[C@H](c2cc(OC)c(OC)c(OC)c2)C2CCCCC2)c2cccc(OCCN3CCOCC3)c2)cc1OC
Population Apoptotic (%) [1]: 66% and 51% | Population Fragmented Nuclei (%) [1]: 10% and 3% | Population Healthy Nuclei (%) [1]: 64% and 82% | Population Hoechst High Intensity Objects (%) [1]: 0% | Population Membrane Permeable-Phenotype (%) [1]: 33% and 21% | Population Mitochondria Different-Phenotype (%) [1]: 16% and 37% | Population Mitotic Cells (%) [1]: 33% and 48% | Population Normal (%) [1]: 100% and 99% | Population Pyknosed Nuclei (%) [1]: 24% and 13% | Population Tubulin-Different-Phenotype (%) [1]: 45% and 43% | Population Apoptotic (%) [2]: 100% and 70% | Population Healthy Nuclei (%) [2]: 56% and 81% | Population Hoechst High Intensity Objects (%) [2]: 2% and 0% | Population Membrane Permeable-Phenotype (%) [2]: 82% and 57% | Population Mitochondria Different-Phenotype (%) [2]: 47% and 40% | Population Normal (%) [2]: 97% and 99% | Population Pyknosed Nuclei (%) [2]: 14% | Population Tubulin-Different-Phenotype (%) [2]: 100% and 98% | Population Apoptotic (%) [3]: 60% and 75% | Population Fragmented Nuclei (%) [3]: 11% and 3% | Population Healthy Nuclei (%) [3]: 65% and 77% | Population Hoechst High Intensity Objects (%) [3]: 0% | Population Membrane Permeable-Phenotype (%) [3]: 21% and 18% | Population Mitotic Cells (%) [3]: 40% and 24% | Population Normal (%) [3]: 100% | Population Pyknosed Nuclei (%) [3]: 23% and 18% | Population Tubulin-Different-Phenotype (%) [3]: 28% and 35% | Population Apoptotic (%) [4]: 73% and 96% | Population Fragmented Nuclei (%) [4]: 22% and 9% | Population Healthy Nuclei (%) [4]: 43% and 67% | Population Hoechst High Intensity Objects (%) [4]: 0% | Population Membrane Permeable-Phenotype (%) [4]: 89% and 86% | Population Mitochondria Different-Phenotype (%) [4]: 42% and 39% | Population Normal (%) [4]: 100% and 99% | Population Pyknosed Nuclei (%) [4]: 34% and 23% | Population Tubulin-Different-Phenotype (%) [4]: 100% and 99% | Population Apoptotic (%) [5]: 57% and 87% | Population Fragmented Nuclei (%) [5]: 10% and 3% | Population Healthy Nuclei (%) [5]: 55% and 75% | Population Hoechst High Intensity Objects (%) [5]: 0% | Population Membrane Permeable-Phenotype (%) [5]: 9% and 12% | Population Mitochondria Different-Phenotype (%) [5]: 15% and 37% | Population Normal (%) [5]: 100% and 99% | Population Pyknosed Nuclei (%) [5]: 35% and 21% | Population Tubulin-Different-Phenotype (%) [5]: 24% and 37% | Population Apoptotic (%) [6]: 96% and 91% | Population Fragmented Nuclei (%) [6]: 22% and 10% | Population Healthy Nuclei (%) [6]: 25% and 51% | Population Hoechst High Intensity Objects (%) [6]: 4% and 1% | Population Membrane Permeable-Phenotype (%) [6]: 91% | Population Mitochondria Different-Phenotype (%) [6]: 33% and 42% | Population Mitotic Cells (%) [6]: 4% and 8% | Population Normal (%) [6]: 96% and 98% | Population Pyknosed Nuclei (%) [6]: 52% and 37% | Population Tubulin-Different-Phenotype (%) [6]: 100%

CC(C)N1CCN(Cc2cnc(-c3cc(-c4cccc5[nH]ccc45)cc4[nH]ncc34)o2)CC1 [NEMIRALISIB]
Population Apoptotic (%) [1]: 42% and 80% | Population Fragmented Nuclei (%) [1]: 12% and 2% | Population Healthy Nuclei (%) [1]: 70% and 85% | Population Hoechst High Intensity Objects (%) [1]: 0% | Population Membrane Permeable-Phenotype (%) [1]: 0% and 1% | Population Mitochondria Different-Phenotype (%) [1]: 3% and 0% | Population Mitotic Cells (%) [1]: 57% and 20% | Population Normal (%) [1]: 100% and 99% | Population Pyknosed Nuclei (%) [1]: 17% and 11% | Population Tubulin-Different-Phenotype (%) [1]: 53% and 72% | Population Apoptotic (%) [2]: 69% and 57% | Population Fragmented Nuclei (%) [2]: 13% | Population Healthy Nuclei (%) [2]: 62% and 65% | Population Hoechst High Intensity Objects (%) [2]: 0% | Population Membrane Permeable-Phenotype (%) [2]: 15% and 8% | Population Mitotic Cells (%) [2]: 30% and 42% | Population Normal (%) [2]: 100% | Population Pyknosed Nuclei (%) [2]: 24% and 20% | Population Tubulin-Different-Phenotype (%) [2]: 18% and 30% | Population Apoptotic (%) [3]: 60% and 80% | Population Fragmented Nuclei (%) [3]: 4% and 3% | Population Healthy Nuclei (%) [3]: 72% and 87% | Population Hoechst High Intensity Objects (%) [3]: 0% | Population Membrane Permeable-Phenotype (%) [3]: 0% and 1% | Population Mitochondria Different-Phenotype (%) [3]: 0% and 2% | Population Mitotic Cells (%) [3]: 40% and 19% | Population Normal (%) [3]: 100% and 99% | Population Pyknosed Nuclei (%) [3]: 22% and 9% | Population Tubulin-Different-Phenotype (%) [3]: 59% and 78% | Population Apoptotic (%) [4]: 33% and 60% | Population Fragmented Nuclei (%) [4]: 10% | Population Healthy Nuclei (%) [4]: 52% and 55% | Population Hoechst High Intensity Objects (%) [4]: 2% and 0% | Population Membrane Permeable-Phenotype (%) [4]: 4% and 8% | Population Mitochondria Different-Phenotype (%) [4]: 36% and 43% | Population Mitotic Cells (%) [4]: 66% and 39% | Population Normal (%) [4]: 97% and 99% | Population Pyknosed Nuclei (%) [4]: 37% and 34% | Population Tubulin-Different-Phenotype (%) [4]: 32% and 33% | Population Apoptotic (%) [5]: 47% and 70% | Population Fragmented Nuclei (%) [5]: 4% and 3% | Population Healthy Nuclei (%) [5]: 74% and 88% | Population Hoechst High Intensity Objects (%) [5]: 0% | Population Membrane Permeable-Phenotype (%) [5]: 1% and 2% | Population Mitochondria Different-Phenotype (%) [5]: 1% and 0% | Population Mitotic Cells (%) [5]: 52% and 29% | Population Normal (%) [5]: 100% | Population Pyknosed Nuclei (%) [5]: 20% and 8% | Population Tubulin-Different-Phenotype (%) [5]: 81% and 76% | Population Apoptotic (%) [6]: 60% and 67% | Population Fragmented Nuclei (%) [6]: 23% and 8% | Population Healthy Nuclei (%) [6]: 25% and 55% | Population Hoechst High Intensity Objects (%) [6]: 3% and 2% | Population Membrane Permeable-Phenotype (%) [6]: 12% and 11% | Population Mitochondria Different-Phenotype (%) [6]: 37% and 35% | Population Mitotic Cells (%) [6]: 39% and 32% | Population Normal (%) [6]: 96% and 97% | Population Pyknosed Nuclei (%) [6]: 51% and 35% | Population Tubulin-Different-Phenotype (%) [6]: 25% and 38%

CS(=O)(=O)c1ccc(C(=O)Nc2cccc(COc3cc(F)c(Br)cc3CN3CC[C@H](O)C3)c2)c(Cl)c1.O=CO
Population Apoptotic (%) [1]: 62% and 55% | Population Hoechst High Intensity Objects (%) [1]: 0% | Population Pyknosed Nuclei (%) [1]: 19% and 14% | Population Apoptotic (%) [2]: 66% and 54% | Population Healthy Nuclei (%) [2]: 36% and 74% | Population Hoechst High Intensity Objects (%) [2]: 0% | Population Pyknosed Nuclei (%) [2]: 20% and 16% | Total Cell Count [2]: 90 and 192 | Population Apoptotic (%) [3]: 50% and 66% | Population Healthy Nuclei (%) [3]: 56% | Population Hoechst High Intensity Objects (%) [3]: 0% | Population Pyknosed Nuclei (%) [3]: 20% and 10% | Population Apoptotic (%) [4]: 82% and 73% | Population Healthy Nuclei (%) [4]: 33% | Population Hoechst High Intensity Objects (%) [4]: 0% | Population Pyknosed Nuclei (%) [4]: 19% and 26% | Total Cell Count [4]: 86 and 214 | Population Apoptotic (%) [5]: 58% and 92% | Population Fragmented Nuclei (%) [5]: 22% | Population Healthy Nuclei (%) [5]: 58% | Population Hoechst High Intensity Objects (%) [5]: 0% | Population Pyknosed Nuclei (%) [5]: 19% and 10% | Population Apoptotic (%) [6]: 88% and 84% | Population Healthy Nuclei (%) [6]: 26% | Population Hoechst High Intensity Objects (%) [6]: 0% | Population Pyknosed Nuclei (%) [6]: 28%

c1ccc2c(-c3coc4cc(-c5ccc(N6CCNCC6)cc5)cnc34)ccnc2c1
Population Healthy Nuclei (%) [1]: 82% and 84% | Population Mitochondria Different-Phenotype (%) [1]: 0% and 2% | Population Normal (%) [1]: 100% | Population Pyknosed Nuclei (%) [1]: 0% and 10% | Population Tubulin-Different-Phenotype (%) [1]: 84% and 81% | Population Apoptotic (%) [2]: 93% and 90% | Population Healthy Nuclei (%) [2]: 0% and 6% | Population Mitochondria Different-Phenotype (%) [2]: 100% and 75% | Population Mitotic Cells (%) [2]: 6% and 10% | Population Normal (%) [2]: 100% and 98% | Population Pyknosed Nuclei (%) [2]: 95% and 60% | Population Tubulin-Different-Phenotype (%) [2]: 100% | Total Cell Count [2]: 163 and 67 | Population Apoptotic (%) [3]: 100% and 76% | Population Healthy Nuclei (%) [3]: 91% and 82% | Population Mitochondria Different-Phenotype (%) [3]: 0% | Population Mitotic Cells (%) [3]: 0% and 23% | Population Normal (%) [3]: 100% | Population Pyknosed Nuclei (%) [3]: 2% and 10% | Population Tubulin-Different-Phenotype (%) [3]: 81% and 82% | Population Apoptotic (%) [4]: 92% and 87% | Population Healthy Nuclei (%) [4]: 0% and 4% | Population Mitotic Cells (%) [4]: 7% and 12% | Population Normal (%) [4]: 98% and 97% | Population Pyknosed Nuclei (%) [4]: 93% and 56% | Population Tubulin-Different-Phenotype (%) [4]: 100% and 66% | Total Cell Count [4]: 160 and 71 | Population Apoptotic (%) [5]: 75% | Population Healthy Nuclei (%) [5]: 83% and 84% | Population Mitochondria Different-Phenotype (%) [5]: 0% | Population Mitotic Cells (%) [5]: 25% | Population Normal (%) [5]: 100% | Population Pyknosed Nuclei (%) [5]: 6% and 10% | Population Tubulin-Different-Phenotype (%) [5]: 87% | Population Apoptotic (%) [6]: 91% | Population Healthy Nuclei (%) [6]: 8% and 1% | Population Mitotic Cells (%) [6]: 8% | Population Normal (%) [6]: 98% | Population Pyknosed Nuclei (%) [6]: 39% and 87% | Population Tubulin-Different-Phenotype (%) [6]: 57% and 100% | Total Cell Count [6]: 87 and 164

CS(=O)(=O)c1ccc(C(=O)Nc2cc(F)c(F)c(COc3cc(F)c(Br)cc3CN3CC[C@H](O)C3)c2)c(Cl)c1.O=CO
Population Apoptotic (%) [1]: 71% and 68% | Population Hoechst High Intensity Objects (%) [1]: 0% | Population Normal (%) [1]: 100% | Population Apoptotic (%) [2]: 51% and 52% | Population Healthy Nuclei (%) [2]: 28% | Population Hoechst High Intensity Objects (%) [2]: 0% | Population Normal (%) [2]: 99% and 100% | Population Apoptotic (%) [3]: 60% and 78% | Population Hoechst High Intensity Objects (%) [3]: 0% | Population Normal (%) [3]: 100% | Population Apoptotic (%) [4]: 88% and 86% | Population Hoechst High Intensity Objects (%) [4]: 0% | Population Normal (%) [4]: 100% and 99% | Population Apoptotic (%) [5]: 60% and 89% | Population Healthy Nuclei (%) [5]: 85% | Population Hoechst High Intensity Objects (%) [5]: 1% and 0% | Population Normal (%) [5]: 98% and 100% | Population Apoptotic (%) [6]: 98% and 90% | Population Healthy Nuclei (%) [6]: 14% and 6% | Population Hoechst High Intensity Objects (%) [6]: 1% and 3% | Population Normal (%) [6]: 98% and 96%
